Test results from ChEMBL document CHEMBL4177752, “Discovery of Novel Schizocommunin Derivatives as Telomeric G-Quadruplex Ligands That Trigger Telomere Dysfunction and the Deoxyribonucleic Acid (DNA) Damage Response” (J Med Chem, 2018).
Activity calls are given as the source filed them. The calls are words filed in the database; no cut-off is given here.

Key:
Quadruplex DNA [1] = test: Stabilization of F21T telomeric G-quadruplex DNA (unknown origin) assessed as change in melting temperature at 1 uM by FRET assay; format: nucleic-acid assay
Summary of the method: (§1)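 FRET melting: 0.2 µM F21T or F10T (FAM/TAMRA-labelled), with or without 1.0 µM ligand, in 10 mM Tris-HCl pH 7.4 with 60 mM KCl. Excitation 470 nm, emission 530 nm, read every 1 °C from 37–99 °C at 1 °C/min with a 30 s hold. ΔTm = Tm(DNA+ligand) − Tm(DNA).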

[2] = Stabilization of F10T hairpin duplex DNA (unknown origin) assessed as change in melting temperature at 1 uM by FRET assay; summary of the method: as §1
Quadruplex DNA [3] = test: Binding affinity to HTG21 telomeric G-quadruplex DNA (unknown origin) by SPR method; format: nucleic-acid assay
Summary of the method: (§2)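 SPR: biotinylated HTG21 or hairpin DNA (200 nM) was folded in 50 mM Tris-HCl pH 7.4 with 100 mM KCl and captured to about 1,000 RU on an NLC chip against a blank reference cell. Ligand at 0.625–40 µM was injected at 25 µL/min (400 s association, 300 s dissociation) at 25 °C. The chip was regenerated with 1 M KCl and blank sensorgrams were subtracted.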

[4] = Binding affinity to hairpin duplex DNA (unknown origin) by SPR method; summary of the method: as §2
HeLa = test: Antiproliferative activity against human HeLa cells after 48 hrs by MTT assay; format: functional, cell-based
Summary of the method: (§3)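 Cells seeded at 5.0×10^3 per well and exposed to a range of compound concentrations for 48 h. MTT (2.5 mg/mL solution) was then added for 4 h, formazan was dissolved in DMSO, and OD was read at 570 nm. HL-60 was grown in RPMI-1640 with 10% FBS, the other lines in DMEM with 10% FBS, at 37 °C and 5% CO2. Triplicates; IC50 taken from mean OD versus concentration curves.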

SiHa [5] = test: Antiproliferative activity against human SiHa cells after 48 hrs by MTT assay; format: functional, cell-based; summary of the method: as §3
HL-60 = test: Antiproliferative activity against human HL60 cells after 48 hrs by MTT assay; format: functional, cell-based; details: HL-60, 48 h; summary of the method: as §3
A549 = test: Antiproliferative activity against human A549 cells after 48 hrs by MTT assay; format: functional, cell-based; details: A549, 48 h; summary of the method: as §3
U2OS [6] = test: Antiproliferative activity against human U2OS cells after 48 hrs by MTT assay; format: functional, cell-based; summary of the method: as §3
Quadruplex DNA [7] = test: Stabilization of F21T telomeric G-quadruplex DNA (unknown origin) at 1 uM in presence of non-fluorescent duplex DNA ds26 by FRET assay; format: nucleic-acid assay
Summary of the method: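 Competition FRET: 0.2 µM F21T with 1 µM ligand, plus or minus unlabelled duplex ds26 at 3 µM (15-fold) or 10 µM (50-fold), in 10 mM Tris-HCl pH 7.4 with 60 mM KCl. Melting monitored at 470/530 nm over 37–99 °C.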

[8] = Binding affinity to hairpin duplex DNA (unknown origin) at 40 uM by SPR method; summary of the method: as §2
[9] = Inhibition of telomerase (unknown origin) by TRAP-LIG assay; set-up: species or system Homo sapiens
Mus musculus = test: Toxicity in BALB/C-nu/nu mouse xenografted with human SiHa cells assessed as decrease in body weight at 1 mg/kg, ip administered daily for 3 weeks measured everyday during compound dosing; format: organism-based; details: in vivo, 504 h
Summary of the method: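 SiHa cells (1×10^7 per 100 µL, serum-free DMEM) were injected subcutaneously. Grown tumors were divided into pieces and implanted into BALB/C-nu/nu mice. Caliper volume (1/2 × L × W²) and body weight were recorded daily; tumors were weighed at the end.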

Quadruplex DNA [10] = test: Stabilization of telomeric G-quadruplex DNA in human SiHa cells assessed as increase in BG4 foci per nucleus at 2 uM after 24 hrs by DAPI staining-based immunofluorescence method relative to control; format: cell-based
Summary of the method: (§4)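 Cells were treated 24 h with 2 µM compound or 0.1% DMSO, then fixed (4% paraformaldehyde), permeabilized (0.5% Triton X-100) and blocked (5% goat serum). Staining used BG4 (80 ng/µL, 37 °C 3 h) with anti-FLAG, and/or γ-H2AX, TRF2 or POT1 antibodies at 4 °C overnight. Alexa 488/555 secondaries and DAPI followed. Foci or co-localized foci per nucleus were counted by confocal microscopy; mean ± SEM, two-tailed unpaired t test.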

Quadruplex DNA [11] = test: Stabilization of telomeric G-quadruplex DNA in human U2OS cells assessed as increase in BG4 foci per nucleus at 2 uM after 24 hrs by DAPI staining-based immunofluorescence method; format: cell-based; summary of the method: as §4
Quadruplex DNA [12] = test: Stabilization of telomeric G-quadruplex DNA in human SiHa cells assessed as induction of DNA damage response by measuring gamma-H2AX foci formation per nucleus at 2 uM after 24 hrs by DAPI staining-based immunofluorescence method relative to control; format: cell-based; summary of the method: as §4
U2OS [13] = test: Cell cycle arrest in human U2OS cells at 1 uM after 12 hrs by propidium iodide staining-based flow cytometric method; format: functional
Summary of the method: (§5)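 SiHa or U2OS cells (2.0×10^5 per well) were treated with compound or DMSO for 12 h, fixed in ice-cold 70% ethanol overnight, and stained with 50 µg/mL PI plus RNase A for 30 min at room temperature in the dark. 10,000 events were collected by flow cytometry to give the phase distribution.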

SiHa [14] = test: Cell cycle arrest in human SiHa cells at 1 uM after 12 hrs by propidium iodide staining-based flow cytometric method; format: functional; summary of the method: as §5

| Compound | ΔTm (Quadruplex DNA [1]) | ΔTm [2] | Kd (Quadruplex DNA [3]) | Kd [4] | IC50 (HeLa) | IC50 (SiHa [5]) | IC50 (HL-60) | IC50 (A549) | IC50 (U2OS [6]) | Activity (Quadruplex DNA [7]) | Activity [8] | IC50 [9] | Activity (Mus musculus) | Activity (Quadruplex DNA [10]) | Activity (Quadruplex DNA [11]) | Activity (Quadruplex DNA [12]) | Activity (U2OS [13]) | Activity (SiHa [14]) |
| --- | --- | --- | --- | --- | --- | --- | --- | --- | --- | --- | --- | --- | --- | --- | --- | --- | --- | --- |
| CN(C)CCNc1cc2nc(/C=C3\C(=O)Nc4cc(N5CCN(C)CC5)c(F)cc43)[nH]c(=O)c2cc1F | 22.5 °C | 0.3 °C | 6.2 µM | 15 µM | 7.7 µM | 11.4 µM | 2.8 µM | 6 µM | 5.7 µM | – | – | – | – | – | – | – | – | – |
| CN(C)CCCNc1cc2nc(/C=C3\C(=O)Nc4cc(N5CCN(C)CC5)c(F)cc43)[nH]c(=O)c2cc1F | 24.6 °C | 0.1 °C | 7.6 µM | – | 17.6 µM | 4.9 µM | 3.8 µM | 5.9 µM | 9 µM | Active | inactive | 12.3 µM | – | – | – | – | – | – |
| COc1cccc2c1C(=O)c1c(O)c3c(c(O)c1C2=O)C[C@@](O)(C(=O)CO)C[C@@H]3O[C@H]1C[C@H](N)[C@H](O)[C@H](C)O1 [DOXORUBICIN] | – | – | – | – | – | – | – | – | – | – | – | – | Toxic | – | – | – | – | – |
| CN1CCN(c2cc3c(cc2F)/C(=C/c2nc4cc(NCCN5CCCCC5)c(F)cc4c(=O)[nH]2)C(=O)N3)CC1 | 21.4 °C | 0.2 °C | 8.8 µM | 16 µM | 2.8 µM | 4.4 µM | 2.9 µM | 1.4 µM | 5.3 µM | – | – | – | – | – | – | – | – | – |
| CN(C)CCCNc1cc2nc(/C=C3/C(=O)Nc4cc(N5CCN(C)CC5)ccc43)n(C)c(=O)c2cc1F | 7.4 °C | 0.1 °C | 30 µM | > 40 µM | 14 µM | 14 µM | 30.6 µM | 15.4 µM | 12.5 µM | – | – | – | – | – | – | – | – | – |
| CN(C)CCCNc1ccc2c(=O)[nH]c(/C=C3\C(=O)Nc4ccccc43)nc2c1 | 8.4 °C | 0.1 °C | > 40 µM | – | 42.5 µM | 27.6 µM | 4.1 µM | 19.6 µM | 20.4 µM | Active | inactive | > 40 µM | – | inactive | inactive | inactive | inactive | inactive |
